# From publication PMC6624406 (British Journal of Clinical Pharmacology, 2019)
# Assays:
# [1] = type: in vivo; settings: human, plasma, oral
# [2] = human, in vivo; cited from earlier work
# Safety and tolerability = type: in vivo, human; settings: for Participants reporting at least 1 AE: n = 16
# Method in brief: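 Phase I open-label two-part study in opioid-dependent, HIV-seronegative adults on stable once-daily opioid maintenance, 16 per part. Usual dose alone on day 1, then with test compound 600 mg ER BID on days 2–9, confined day -1 to day 10. Safety assessed by AE reports, vital signs (screening, days 1, 5, 10), ECG/physical exam (screening, day 1, day 10) and clinical labs (days 5, 9).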
# HIV‐1 = settings: cited from earlier work
# [3] = Part 1, while receiving MET with FTR
# [4] = Part 2, while receiving BUP/NLX with FTR
SMILES,AUC [1],"concentration at 12 h ([1]; TMR C12, geometric mean (coefficient of variation [%]), FTR 600 mg ER BID coadministered with BUP/NLX)","Cmax ([1]; TMR Cmax, geometric mean (coefficient of variation [%]), FTR 600 mg ER BID coadministered with BUP/NLX)",Accumulation [2],Tolerability (Safety and tolerability; FTR 600 mg ER BID coadministered with MET or BUP/NLX),Participants reporting headache (Safety and tolerability; [3]),Participants reporting nausea (Safety and tolerability; [3]),"Participants reporting at least 1 AE (Safety and tolerability; Part 1, while receiving MET with FTR 600 mg ER BID)",Participants reporting headache (Safety and tolerability; [4]),Participants reporting nausea (Safety and tolerability; [4]),"Participants reporting at least 1 AE (Safety and tolerability; Part 2, while receiving BUP/NLX with FTR 600 mg ER BID)","Decline in HIV‐1 RNA (HIV‐1; 8 days of functional FTR monotherapy, FTR 600 mg ER BID)",Rate of HIV virological suppression (HIV‐1; FTR with an optimized background therapy for 24 and 48 weeks)
"COc1cnc(-n2cnc(C)n2)c2[nH]cc(C(=O)C(=O)N3CCN(C(=O)c4ccccc4)CC3)c12 [TMR, temsavir]",9760 ng·h/mL,468 ng/mL,2050 ng/mL,< 2 fold,–,–,–,–,–,–,–,–,–
"COc1cnc(-n2cnc(C)n2)c2c1c(C(=O)C(=O)N1CCN(C(=O)c3ccccc3)CC1)cn2COP(=O)(O)O [FTR, Fostemsavir]",–,–,–,–,well tolerated,12.5%,12.5%,62.5%,6.3%,18.8%,50.0%,0.8 log10 copies/mL,54%
